Activity calls are given as the source filed them. The calls are words filed in the database; no cut-off is given here.
What was measured:
[1] = molecular target: Cannabinoid receptor 1 (Mus musculus) (UniProt P47746); assay: Activation of CB1 receptor in B6SJL mouse brain membrane assessed as [35S]-GTPgammaS binding at 10 uM after 30 mins by liquid scintillation spectrophotometric analysis in presence of O-2050; format: functional, cell membranes
Cannabinoid receptor 1 = Cannabinoid receptor 1 (Mus musculus, UniProt P47746); assay: Displacement of [3H]CP-55,940 from CB1 receptor in B6SJL mouse brain membrane after 90 mins by liquid scintillation spectrophotometric analysis; format: cell membranes
Cannabinoid receptor 1, sequence (P47746 whole entry): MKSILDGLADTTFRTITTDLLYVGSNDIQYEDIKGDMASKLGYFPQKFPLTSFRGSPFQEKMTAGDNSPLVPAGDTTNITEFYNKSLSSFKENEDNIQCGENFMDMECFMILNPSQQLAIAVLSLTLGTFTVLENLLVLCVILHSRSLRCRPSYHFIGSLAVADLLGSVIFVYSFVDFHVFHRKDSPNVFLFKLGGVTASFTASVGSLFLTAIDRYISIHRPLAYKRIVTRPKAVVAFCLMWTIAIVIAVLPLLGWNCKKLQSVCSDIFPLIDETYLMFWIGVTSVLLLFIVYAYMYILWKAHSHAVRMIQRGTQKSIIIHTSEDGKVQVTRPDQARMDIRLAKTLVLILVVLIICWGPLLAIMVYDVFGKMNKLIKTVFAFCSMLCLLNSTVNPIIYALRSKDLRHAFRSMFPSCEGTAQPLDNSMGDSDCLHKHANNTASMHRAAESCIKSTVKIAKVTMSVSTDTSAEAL
Method in brief: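 B6SJL mouse brain membranes (50 μg) with 0.2 nM [3H]CP-55,940 and competitor at 0.1 nM–10 μM. Buffer 5 mM MgCl2, 50 mM Tris, 0.05% BSA; 90 min at room temperature, triplicate. Nonspecific binding set with 10 μM WIN-55,212-2. Filtered on GF/B, washed with Tris/BSA, counted by scintillation. Specific binding given as % of vehicle.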

Cytochrome P450 3A4 [2] = molecular target: T1, Cytochrome P450 3A4 (Homo sapiens, UniProt P08684); assay: Drug metabolism assessed as human recombinant CYP3A4-mediated (1-(5-hydroxypentyl)-1H-indol-3-yl)(naphthalen-1-yl)methanone formation at 10 uM after 90 mins by LC-MS/MS analysis; format: ADME; settings: recombinant enzyme, 1.5 h
T1 sequence (P08684 whole entry): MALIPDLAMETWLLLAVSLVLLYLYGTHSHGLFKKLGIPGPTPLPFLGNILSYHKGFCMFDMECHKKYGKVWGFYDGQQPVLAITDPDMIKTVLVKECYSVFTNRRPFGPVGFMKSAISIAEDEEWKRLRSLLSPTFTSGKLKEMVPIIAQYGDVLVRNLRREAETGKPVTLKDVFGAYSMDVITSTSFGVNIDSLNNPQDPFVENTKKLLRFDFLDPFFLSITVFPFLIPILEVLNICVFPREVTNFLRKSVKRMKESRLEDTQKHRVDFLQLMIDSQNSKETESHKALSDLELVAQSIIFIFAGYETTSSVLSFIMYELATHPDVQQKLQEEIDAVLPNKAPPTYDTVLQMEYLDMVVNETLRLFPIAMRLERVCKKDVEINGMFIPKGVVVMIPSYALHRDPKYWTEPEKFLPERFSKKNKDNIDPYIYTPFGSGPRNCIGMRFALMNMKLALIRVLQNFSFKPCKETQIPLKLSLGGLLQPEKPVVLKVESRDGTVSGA
Method in brief: (§1)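 Recombinant human CYP2E1 or CYP3A4 (2 pmol) incubated with substrate at 10 μM final, dried from ethanol. Buffer 0.1 M KPO4 pH 7.4 with NADPH-regenerating system, which starts the reaction. 90 min at 37°C, triplicate, with no-substrate, no-protein and no-NADPH controls. Stopped with ethanol, centrifuged, and metabolites quantified by LC-MS/MS.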

Cytochrome P450 2E1 [3] = molecular target: T2, Cytochrome P450 2E1 (Homo sapiens, UniProt P05181); assay: Drug metabolism assessed as human recombinant CYP2E1-mediated (1-(5-fluoro-4-hydroxypentyl)-1H-indol-3-yl)(naphthalen-1-yl)methanone formation at 10 uM after 90 mins by LC-MS/MS analysis; format: ADME; settings: recombinant enzyme, 1.5 h; method in brief: as §1
T2 sequence (P05181 whole entry): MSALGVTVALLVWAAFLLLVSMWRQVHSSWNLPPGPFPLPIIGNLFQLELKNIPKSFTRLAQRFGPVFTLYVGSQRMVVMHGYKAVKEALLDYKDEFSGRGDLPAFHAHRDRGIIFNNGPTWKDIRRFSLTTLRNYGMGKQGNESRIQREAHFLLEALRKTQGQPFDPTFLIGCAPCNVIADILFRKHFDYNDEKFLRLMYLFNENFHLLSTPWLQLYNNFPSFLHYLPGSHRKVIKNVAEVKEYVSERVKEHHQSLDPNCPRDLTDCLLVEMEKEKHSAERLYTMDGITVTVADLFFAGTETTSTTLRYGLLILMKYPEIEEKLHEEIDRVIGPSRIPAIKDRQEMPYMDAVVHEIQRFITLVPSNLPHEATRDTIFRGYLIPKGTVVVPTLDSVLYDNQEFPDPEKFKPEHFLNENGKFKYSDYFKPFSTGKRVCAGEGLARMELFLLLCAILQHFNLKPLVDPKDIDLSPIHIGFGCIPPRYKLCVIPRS

[4] = molecular target: Cannabinoid receptor 1 (Mus musculus) (UniProt P47746); assay: Activation of CB1 receptor in B6SJL mouse brain membrane assessed as [35S]-GTPgammaS binding at 10 uM after 30 mins by liquid scintillation spectrophotometric analysis; format: functional, cell membranes
Method in brief: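 Mouse brain membrane homogenate (25 μg; whole B6SJL brains, pooled, Dounce-homogenised, spun 40,000g three times). Incubated with […], 0.1 nM [35S]GTPγS in 20 mM HEPES, 10 mM MgCl2, 100 mM NaCl, 20 U/l adenosine deaminase, 0.05% BSA, 30 min at 30°C, triplicate. Nonspecific binding with 10 μM unlabelled GTPγS. Stopped by GF/B filtration; filters counted by scintillation.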

[5] = Drug metabolism in human urine assessed as (1-(5-hydroxypentyl)-1H-indol-3-yl)(naphthalen-1-yl)methanone formation by LC-MS/MS analysis; format: ADME, tissue-based
Method in brief: (§2)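 Urine from suspected users (40 μl) incubated with or without β-glucuronidase (1.6 U/μl final) in 0.1 M sodium acetate pH 5.0, 60 min at 37°C with shaking. Analysed by positive-ESI LC-MS/MS against standards matrix-matched in blank pooled human urine, with confirmation by enhanced product ion spectra.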

Cytochrome P450 2E1 [6] = molecular target: T2, Cytochrome P450 2E1; assay: Drug metabolism assessed as human recombinant CYP2E1-mediated 5-(3-(1-naphthoyl)-1H-indol-1-yl)pentanoic acid formation at 10 uM after 90 mins by LC-MS/MS analysis; format: ADME; settings: recombinant enzyme, 1.5 h; method in brief: as §1
Cytochrome P450 3A4 [7] = molecular target: T1, Cytochrome P450 3A4; assay: Drug metabolism assessed as human recombinant CYP3A4-mediated (1-(5-fluoro-4-hydroxypentyl)-1H-indol-3-yl)(naphthalen-1-yl)methanone formation at 10 uM after 90 mins by LC-MS/MS analysis; format: ADME; settings: recombinant enzyme, 1.5 h; method in brief: as §1
[8] = Drug metabolism in human urine assessed as (1-(5-fluoro-4-hydroxypentyl)-1H-indol-3-yl)(naphthalen-1-yl)methanone formation by LC-MS/MS analysis; format: ADME, tissue-based; method in brief: as §2
Cytochrome P450 2E1 [9] = molecular target: T2, Cytochrome P450 2E1; assay: Drug metabolism assessed as human recombinant CYP2E1-mediated (1-(5-hydroxypentyl)-1H-indol-3-yl)(naphthalen-1-yl)methanone formation at 10 uM after 90 mins by LC-MS/MS analysis; format: ADME; settings: recombinant enzyme, 1.5 h; method in brief: as §1
Cytochrome P450 3A4 [10] = molecular target: T1, Cytochrome P450 3A4; assay: Drug metabolism assessed as human recombinant CYP3A4-mediated 5-(3-(1-naphthoyl)-1H-indol-1-yl)pentanoic acid formation at 10 uM after 90 mins by LC-MS/MS analysis; format: ADME; settings: recombinant enzyme, 1.5 h; method in brief: as §1
[11] = Drug metabolism in human urine assessed as 5-(3-(1-naphthoyl)-1H-indol-1-yl)pentanoic acid formation by LC-MS/MS analysis; format: ADME, tissue-based; method in brief: as §2
Liver microsome [12] = assay: Drug level in human liver microsomes treated with JWH-018 at 10 uM after 20 mins by LC-MS/MS analysis; format: ADME
Method in brief: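 Pooled human liver microsomes (75 μg) incubated with 10 μM substrate in 0.1 M KPO4 pH 7.4 with NADPH-regenerating system at 37°C. Reaction stopped with ethanol, centrifuged. Analytes quantified by positive-ESI LC-MS/MS against standards matrix-matched in reaction mixture, with confirmation by SRM-triggered enhanced product ion spectra library matching.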

Liver microsome [13] = assay: Drug metabolism in human liver microsomes assessed as intrinsic clearance per mg protein treated with JWH-018; format: ADME
Liver microsome [14] = assay: Drug metabolism in human liver microsomes assessed as intrinsic clearance per mg protein treated with AM2201; format: ADME
Cytochrome P450 2C19 = Cytochrome P450 2C19 (Homo sapiens, UniProt P33261); assay: Drug metabolism assessed as intrinsic clearance for human recombinant CYP2C19-mediated compound formation per nmol protein treated with AM2201 at 10 uM after 90 mins; format: ADME; settings: recombinant enzyme, 1.5 h
Cytochrome P450 2C19, sequence (P33261 whole entry): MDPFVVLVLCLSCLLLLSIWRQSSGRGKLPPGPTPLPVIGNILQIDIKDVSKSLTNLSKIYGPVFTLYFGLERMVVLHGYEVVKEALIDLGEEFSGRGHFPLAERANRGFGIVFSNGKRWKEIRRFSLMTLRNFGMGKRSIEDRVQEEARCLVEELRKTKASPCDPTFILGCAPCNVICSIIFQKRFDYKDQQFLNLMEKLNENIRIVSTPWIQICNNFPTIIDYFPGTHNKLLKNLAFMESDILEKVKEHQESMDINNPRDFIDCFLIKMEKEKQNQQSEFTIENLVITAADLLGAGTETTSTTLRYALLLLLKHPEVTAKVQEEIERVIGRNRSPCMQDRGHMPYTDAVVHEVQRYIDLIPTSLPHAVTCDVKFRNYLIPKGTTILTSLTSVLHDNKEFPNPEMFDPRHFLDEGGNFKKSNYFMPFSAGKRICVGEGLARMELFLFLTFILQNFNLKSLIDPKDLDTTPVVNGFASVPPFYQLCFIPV

Cytochrome P450 1A2 = molecular target: T3, Cytochrome P450 1A2 (Homo sapiens, UniProt P05177); assay: Drug metabolism assessed as intrinsic clearance for human recombinant CYP1A2-mediated compound formation per nmol protein treated with AM2201 at 10 uM after 90 mins; format: ADME; settings: recombinant enzyme, 1.5 h
T3 sequence (P05177 whole entry): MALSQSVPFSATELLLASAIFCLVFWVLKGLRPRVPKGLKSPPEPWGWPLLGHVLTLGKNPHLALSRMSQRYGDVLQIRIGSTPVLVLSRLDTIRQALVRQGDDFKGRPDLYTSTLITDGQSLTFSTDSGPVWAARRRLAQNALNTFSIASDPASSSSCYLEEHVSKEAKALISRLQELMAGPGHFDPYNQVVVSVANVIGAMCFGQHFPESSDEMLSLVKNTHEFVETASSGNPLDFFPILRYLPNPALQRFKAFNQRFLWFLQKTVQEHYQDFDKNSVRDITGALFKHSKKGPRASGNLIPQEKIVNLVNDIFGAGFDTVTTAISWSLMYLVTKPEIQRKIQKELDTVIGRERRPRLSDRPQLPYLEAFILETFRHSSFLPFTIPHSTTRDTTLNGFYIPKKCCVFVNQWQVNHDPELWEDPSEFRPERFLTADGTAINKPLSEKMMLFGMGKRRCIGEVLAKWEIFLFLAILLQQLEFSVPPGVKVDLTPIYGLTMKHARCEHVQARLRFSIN

Cytochrome P450 2D6 = Cytochrome P450 2D6 (Homo sapiens, UniProt P10635); assay: Drug metabolism assessed as intrinsic clearance for human recombinant CYP2D6-mediated compound formation per nmol protein treated with AM2201 at 10 uM after 90 mins; format: ADME; settings: recombinant enzyme, 1.5 h
Cytochrome P450 2D6, sequence (P10635 whole entry): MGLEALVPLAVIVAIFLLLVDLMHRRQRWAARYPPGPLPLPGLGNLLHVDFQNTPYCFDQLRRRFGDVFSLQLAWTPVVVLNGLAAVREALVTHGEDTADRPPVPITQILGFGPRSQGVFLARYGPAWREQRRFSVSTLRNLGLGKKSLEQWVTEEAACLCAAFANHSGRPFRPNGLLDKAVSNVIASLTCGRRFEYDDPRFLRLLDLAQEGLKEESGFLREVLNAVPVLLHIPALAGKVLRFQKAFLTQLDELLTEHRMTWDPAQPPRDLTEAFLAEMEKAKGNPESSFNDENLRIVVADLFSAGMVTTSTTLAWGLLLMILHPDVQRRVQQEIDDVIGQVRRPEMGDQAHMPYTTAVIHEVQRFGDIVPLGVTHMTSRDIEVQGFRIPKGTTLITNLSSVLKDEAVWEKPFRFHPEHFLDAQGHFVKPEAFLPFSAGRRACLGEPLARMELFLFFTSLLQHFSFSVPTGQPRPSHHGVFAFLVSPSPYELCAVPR

Cytochrome P450 2C9 = Cytochrome P450 2C9 (Homo sapiens, UniProt P11712); assay: Drug metabolism assessed as intrinsic clearance for human recombinant CYP2C9-mediated compound formation per nmol protein treated with AM2201 at 10 uM after 90 mins; format: ADME; settings: recombinant enzyme, 1.5 h
Cytochrome P450 2C9, sequence (P11712 whole entry): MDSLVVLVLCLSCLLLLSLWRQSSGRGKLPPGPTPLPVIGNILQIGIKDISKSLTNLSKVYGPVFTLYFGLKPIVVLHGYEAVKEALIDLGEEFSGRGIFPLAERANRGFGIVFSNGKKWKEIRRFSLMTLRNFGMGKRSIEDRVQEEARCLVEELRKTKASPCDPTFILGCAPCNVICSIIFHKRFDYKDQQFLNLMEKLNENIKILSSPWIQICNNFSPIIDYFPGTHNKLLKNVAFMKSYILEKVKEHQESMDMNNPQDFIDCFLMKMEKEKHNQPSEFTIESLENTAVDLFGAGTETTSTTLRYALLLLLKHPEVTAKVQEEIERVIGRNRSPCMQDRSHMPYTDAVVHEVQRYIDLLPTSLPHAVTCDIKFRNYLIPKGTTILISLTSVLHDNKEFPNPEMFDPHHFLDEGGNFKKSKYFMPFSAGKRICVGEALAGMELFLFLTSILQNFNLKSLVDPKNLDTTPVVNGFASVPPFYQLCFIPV

Cytochrome b5 = Cytochrome b5 (Homo sapiens, UniProt P00167); assay: Drug metabolism assessed as cytochrome b5 (unknown origin)-mediated compound formation treated with JWH-018 at 10 uM after 90 mins by LC-MS/MS analysis in presence of oxidoreductase; format: ADME; settings: 1.5 h
Cytochrome b5, sequence (P00167 whole entry): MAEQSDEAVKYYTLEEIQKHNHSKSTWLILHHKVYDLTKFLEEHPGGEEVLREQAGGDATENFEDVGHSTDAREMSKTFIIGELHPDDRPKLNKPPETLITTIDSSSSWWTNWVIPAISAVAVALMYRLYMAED

Cannabinoid receptor 1 (Mus musculus), sequence (P47746 whole entry): as the sequence (P47746 whole entry) above

O=C(c1cccc2ccccc12)c1cn(CCCCCF)c2ccccc12
Activity [1]: inactive
Ki (Cannabinoid receptor 1): 0.395 nM
Drug metabolism (Cytochrome P450 3A4 [2]): metabolite_not_detected
Drug metabolism (Cytochrome P450 2E1 [3]): metabolite_not_detected
Activity [4]: Active
Drug metabolism [5]: metabolite_detected
Drug metabolism (Cytochrome P450 2E1 [6]): metabolite_not_detected
Drug metabolism (Cytochrome P450 3A4 [7]): metabolite_not_detected
Drug metabolism [8]: metabolite_detected
Drug metabolism (Cytochrome P450 2E1 [9]): metabolite_not_detected
Drug metabolism (Cytochrome P450 3A4 [10]): metabolite_not_detected
Drug metabolism [11]: metabolite_detected

CCCCCCC(C)(C)c1ccc([C@@H]2C[C@H](O)CC[C@H]2CCCO)c(O)c1
Activity [1]: inactive
Activity [4]: Active

CCCCCn1cc(C(=O)c2cccc3ccccc23)c2cccc(O)c21
Drug metabolism (Liver microsome [12]): metabolite_detected
CLH (Liver microsome [13]): 0 µL/min/mg
CLH (Liver microsome [14]): 0 µL/min/g

O=C(c1cccc2ccccc12)c1cn(CCCC(O)CF)c2ccccc12 (configuration not stated)
CL (Cytochrome P450 2C19): 32 µL/min
CL (Cytochrome P450 1A2): 19 µL/min
Activity [4]: Active
CL (Cytochrome P450 2D6): 3.7 µL/min
CL (Cytochrome P450 2C9): 63 µL/min
CLH (Liver microsome [14]): 0.124 µL/min/g

CCCCCn1cc(C(=O)c2cccc3ccccc23)c2ccc(O)cc21
Drug metabolism (Liver microsome [12]): metabolite_detected
CLH (Liver microsome [13]): 1 µL/min/mg
CLH (Liver microsome [14]): 0 µL/min/g
Drug metabolism (Cytochrome b5): metabolite_detected
